Screening data deposited in PubChem by The Scripps Research Institute Molecular Screening Center.
TAAR1 antagonist – antagonists of human TAAR1; Q96RJ0; CHO RD-HGA16 TAAR1, Fluo-8 calcium fluorescence, antagonist; inhibition, % at 3 µM; 1.5% of 360,000 active; AID 624466;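 active = inhibition above a per-plate cutoff, the mean inhibition of test compounds on that plate plus 3 SD, cut at about 49% in these data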;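 note: 0% = DMSO plus EC80 beta-PEA response and 100% = DMSO alone without agonist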
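Test system: RD-HGA16 CHO cells with stable hTAAR1 and Gα16 / Probe or stimulus: EC80 β-phenethylamine stimulus / Times: seeding 17-24 h prior, 75-min 37 °C, 30-min RT dye loading / Detection: Fluo-8 calcium-sensitive fluorescence / Read-out basis: % inhibition scaled between DMSO and EC80 PEA controls / Repeats: singlicate, one well per test compound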
CHRM1 agonist – agonists of human M1 muscarinic receptor; 0.33% of 360,000 active; CHO-K1 hM1, Fluo-8 calcium fluorescence, agonist mode; 0% DMSO, 100% acetylcholine EC100; activation, % at 3 µM;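 active = activation above the run's mean compound activation plus 3 SD, cut at about 16% in these data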;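 note: peak over basal fluorescence ratio within a 140 s kinetic read after compound addition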
Target sequence (P11229 whole entry, looked up): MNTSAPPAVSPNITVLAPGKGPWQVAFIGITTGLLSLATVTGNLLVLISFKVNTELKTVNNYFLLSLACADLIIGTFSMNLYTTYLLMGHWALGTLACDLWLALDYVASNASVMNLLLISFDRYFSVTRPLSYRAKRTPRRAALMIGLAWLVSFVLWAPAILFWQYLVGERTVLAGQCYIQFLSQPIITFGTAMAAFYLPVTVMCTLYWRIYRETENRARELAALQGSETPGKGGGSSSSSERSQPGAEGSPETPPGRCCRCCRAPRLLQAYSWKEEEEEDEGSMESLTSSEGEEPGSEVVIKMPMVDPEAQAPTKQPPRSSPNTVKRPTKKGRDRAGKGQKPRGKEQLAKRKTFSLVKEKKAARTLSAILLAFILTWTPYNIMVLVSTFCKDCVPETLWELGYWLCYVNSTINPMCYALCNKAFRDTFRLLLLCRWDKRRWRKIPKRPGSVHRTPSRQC
M1 PAM – potentiates human M1 receptor response to acetylcholine; P11229; CHO-K1 hM1, Fluo-8 calcium fluorescence, ACh EC20; 0% = ACh EC20, 100% = maximal ACh; activation, % at 3 µM; 0.088% of 360,000 active; AID 588819; in the data active = activation above about 19%, passing the limit was not always enough
m5-HT2A agonist – activates the mouse 5-HT2A serotonin receptor; P35363; CHO-K1 mHTR2A beta-arrestin complementation, luminescence; percent of 30 µM serotonin response; activation, % at 7.6 µM; 0.66% of 360,000 active; AID 624169;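 active = activation above a run cutoff, the mean activation of all tested compounds plus 3 SD, cut at about 14% in these data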;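 note: 0% = plate median of compound wells and 100% = 30 µM serotonin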
M1 antag – blocks human M1 muscarinic receptor | inhibition, % at 3 µM | CHO-K1 hM1, Fluo-8 calcium fluorescence, ACh EC80 antagonist | AID 588852 | 1.3% of 360,000 active | P11229;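 active = percent inhibition above its own plate's cutoff, namely the mean of that plate's compound wells plus 3 SD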;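 note: peak over basal fluorescence ratio during 140 s after agonist addition; 0% = ACh EC80 plus DMSO and 100% = DMSO alone without agonist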
TAAR1 ag – human TAAR1 agonism. AID 624467. activation, % at 3 µM. Q96RJ0. CHO RD-HGA16 TAAR1, Fluo-8 calcium fluorescence; vehicle wells 0%, saturating PEA agonist 100%. 0.99% of 360,000 active;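 active = activation above the mean activation of all test compounds in the run plus 3 SD, cut at about 38% in these data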
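Test system: RD-HGA16 (CHO) cells co-expressing Gα16 and hTAAR1 | Doses: Single dose, 3 µM | Schedule: 17-24 h seeding, 75 min 37 °C dye, 30 min RT | Evaluation: % activation from peak over basal fluorescence ratio, DMSO-to-PEA scaled | Technique: Kinetic Fluo-8 calcium fluorescence | Benchmarks: Low control DMSO, high control PEA (EC100)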
* hit, by the source's call; / = not tested or not shown. The list is not random: actives were taken first. Their share in the collection is about 3.9%.

SMILES	TAAR1 antagonist	CHRM1 agonist	M1 PAM	m5-HT2A agonist	M1 antag	TAAR1 ag
Cc1ccc(-c2csc(N3CCC(NS(=O)(=O)c4ccc5c(c4)OCCO5)CC3)n2)cc1	27	3	-9	3	19*	6
O=C(COc1ccccc1Cl)NNC(=O)c1ccc(-n2cncn2)c([N+](=O)[O-])c1	5	-1	6	3	-13	18
COc1cc(/C=C(\NC(=O)c2cc(OC)c(OC)c(OC)c2)C(=O)NC(C(=O)O)c2ccccc2)cc(OC)c1OC (stereo not drawn)	-5	-2	4	5	-9	1
Nc1nc2c(ncn2[C@@H]2O[C@H](C(=O)N[C@@H](Cc3ccccc3)C(=O)NCC3CCCCC3)[C@@H](O)[C@H]2O)c(=O)[nH]1	-16	/	/	/	/	1
C=C(C)COc1ccc(-c2[nH]ncc2-c2ccc(OC)cc2)c(O)c1	19	-4	-7	4	18	-1
CC1(NC(=O)Nc2cc([N+](=O)[O-])ccc2O)CCS(=O)(=O)C1 (stereo not drawn)	-3	-1	7	3	-8	1
CCOC(=O)C1CCCN(C(=O)c2[nH]c(C(F)(F)F)nc2-c2ccccc2)C1 (stereo not drawn)	-13	17*	-10	-6	-9	8
C=CCn1c(SCC(=O)NCc2ccco2)nc2ccccc2c1=O	6	-13	-33	1	100*	3
Cc1ccc(S(=O)(=O)c2cccc(S(=O)(=O)N3CCCC3)c2)cc1S(=O)(=O)N1CCCC1	3	-1	-20	-1	55*	12
CCCN1CCN(C(=O)C2CCN(S(=O)(=O)c3c(C)noc3/C=C/c3ccc(C)cc3)CC2)CC1	1	-5	-22	-3	34*	7
COc1ccc(OCCCC(=O)Nc2ccc(N3CCCCC3)cc2)cc1	-11	-3	5	5	-6	0
CCOc1ccccc1OCC(=O)Nc1cccc(S(=O)(=O)N2CCCCCC2)c1	58*	4	10	-7	-2	4
COCCN1C[C@@H](CO)O[C@@H](n2cnc3c(NCc4ccco4)ncnc32)C1	7	3	9	-1	-13	0
CCO[C@H]1OC(C(=O)NCc2ccccc2)=C[C@@H](c2cn(C(C)=O)c3ccccc23)[C@@H]1CCCO	18	5	-9	1	18	45*
O=C(c1ccco1)N1CCN(c2ncnc3scc(-c4ccccc4)c23)CC1	24	-6	-6	3	0	8
CCOc1cc(CNc2cccc3[nH]c(C)nc23)ccc1OC	-12	2	17	-2	-16	2
Cn1c2c(c(=O)[nH]c1=O)C(c1cccc(O)c1)C1=C(N2)c2ccccc2C1=O (stereo not drawn)	7	-5	2	-1	3	11
CC1=C(C(=O)OCC(Cl)(Cl)Cl)N2C(=O)C(NC(=O)Cc3ccccc3)C2SC1 (stereo not drawn)	61*	-3	3	5	5	25
CCOc1cc(/C=C2\C(=N)N3N=C(S(=O)(=O)CC)SC3=NC2=O)ccc1OC(=O)c1ccco1	-54	-2	3	-5	4	-2
O=[N+]([O-])c1ccc(S(=O)(=O)Nc2ccccn2)cc1	8	-6	4	1	-6	0
Cc1c(C=C(C#N)c2ccc([N+](=O)[O-])cc2)c(=O)n(-c2ccccc2)n1C	-4	-7	-21	2	30*	-1
O=C(NNC(=O)c1ccccc1OCc1ccccc1)c1ccccc1F	7	-7	-2	-3	2	4
OCCC1CN(Cc2ccsc2)CCN1C1CCCC1 (stereo not drawn)	-27	-7	-2	-1	43*	1
Cc1cc(C)nc(N2CCC(C(=O)Nc3ccc4c(c3)OCO4)CC2)n1	-17	-5	4	-4	-7	0
CC(=O)Nc1cc(NC(C)=O)ncn1	6	0	21	5	-13	3
SMILES	TAAR1 antagonist	CHRM1 agonist	M1 PAM	m5-HT2A agonist	M1 antag	TAAR1 ag
COC(=O)CNC(=O)CSc1nnc2cc(C)c3ccccc3n12	-3	-2	8	-1	-7	0
CCOC(=O)c1c(C)[nH]c(C(=O)CN2CC(C)OC(C)C2)c1C (stereo not drawn)	-19	-2	3	17*	-1	21
CN[C@H]1C[C@H]2c3[nH]c4c(-c5ccc6c(c5)OCO6)cccc4c3CCN2C(=O)[C@H]1[C@H](C)O	38	/	/	/	/	5
CN(C)C(=O)c1cccc(-c2cccc(-c3nc(C(=O)NCc4ccccc4)cc4c3[C@@H](CCO)N(S(=O)C(C)(C)C)C4)c2)c1 (stereo partly drawn)	61*	-5	-13	6	23	9
CCC(=O)OCCNc1cc(Sc2nc3ccccc3s2)c2nonc2c1[N+](=O)[O-]	14	-1	5	-2	5	9
Cc1ccc(S(=O)(=O)Nc2ccc3c(c2)nc(CCN2CCN(c4ccccn4)CC2)n3C)cc1	5	-3	-24	-14	79*	3
COC(=O)c1ccc(Cl)c(NC(=O)CN(c2ccc(OC)cc2)S(=O)(=O)c2ccccc2)c1	23	0	-5	-6	16	13
CCOC(=O)N1CCC(NS(=O)(=O)c2ccc(NC(C)=O)c(Cl)c2)CC1	11	0	-4	3	7	2
COc1ccc(CNC(=O)N2[C@H]3CC[C@@H]2C=C(c2ccc(F)cc2OCc2ccccc2)C3)cc1OC	49*	-2	-2	-2	-3	8
CC(C)Cn1c(N)c(C(=O)COC(=O)/C=C/c2ccccc2)c(=O)n(C)c1=O	9	1	-11	12	30*	7
O=C1CC(=O)Nc2cc(S(=O)(=O)N3CCOc4ccc(Cl)cc43)ccc2N1	2	-6	-8	-4	7	1
CCCCNC(=O)C1CCN(Cc2ccc(OCc3ccccc3)c(OC)c2)CC1	-23	-10	9	-5	-4	5
COc1ccc(S(=O)(=O)/N=C2\C=C(Nc3ccc(O)cc3)C(=O)c3ccccc32)cc1	51*	-12	-7	-13	7	1
COc1cc(OC)c(-c2c3cc(O)c(=O)cc-3oc3cc(O)c(O)cc23)cc1OC	71*	385*	-28	-5	74*	367*
NN(CCO)C(=S)Nc1ccc(Cl)cc1	-17	-1	4	4	-8	0
CCOC(=O)c1sc(NC(=O)Nc2ccc(Cl)cc2)cc1C	82*	8	-23	1	52*	13
CC(=O)Nc1ccc(NC(=O)COC(=O)c2c3c(nc4ccccc24)CCN(Cc2ccccc2)C3)cc1	63*	3	-23	-4	45*	20
